Reference: ChEMBL document CHEMBL4020756, “Discovery of novel substituted benzo-anellated 4-benzylamino pyrrolopyrimidines as dual EGFR and VEGFR2 inhibitors” (Bioorg Med Chem Lett, 2017)

How the values were obtained:
[1] = molecular target: Epidermal growth factor receptor (Homo sapiens, UniProt P00533); assay: Inhibition of EGFR (unknown origin) using poly(Glu,Tyr)4:1 as substrate in presence of [gamma-33P]-ATP after 60 mins by scintillation counting analysis
[2] = molecular target: Vascular endothelial growth factor receptor 2 (Homo sapiens, UniProt P35968); assay: Inhibition of VEGFR2 (unknown origin) using poly(Glu,Tyr)4:1 as substrate in presence of [gamma-33P]-ATP after 60 mins by scintillation counting analysis
Chain of Vascular endothelial growth factor receptor 2 (P35968 whole entry): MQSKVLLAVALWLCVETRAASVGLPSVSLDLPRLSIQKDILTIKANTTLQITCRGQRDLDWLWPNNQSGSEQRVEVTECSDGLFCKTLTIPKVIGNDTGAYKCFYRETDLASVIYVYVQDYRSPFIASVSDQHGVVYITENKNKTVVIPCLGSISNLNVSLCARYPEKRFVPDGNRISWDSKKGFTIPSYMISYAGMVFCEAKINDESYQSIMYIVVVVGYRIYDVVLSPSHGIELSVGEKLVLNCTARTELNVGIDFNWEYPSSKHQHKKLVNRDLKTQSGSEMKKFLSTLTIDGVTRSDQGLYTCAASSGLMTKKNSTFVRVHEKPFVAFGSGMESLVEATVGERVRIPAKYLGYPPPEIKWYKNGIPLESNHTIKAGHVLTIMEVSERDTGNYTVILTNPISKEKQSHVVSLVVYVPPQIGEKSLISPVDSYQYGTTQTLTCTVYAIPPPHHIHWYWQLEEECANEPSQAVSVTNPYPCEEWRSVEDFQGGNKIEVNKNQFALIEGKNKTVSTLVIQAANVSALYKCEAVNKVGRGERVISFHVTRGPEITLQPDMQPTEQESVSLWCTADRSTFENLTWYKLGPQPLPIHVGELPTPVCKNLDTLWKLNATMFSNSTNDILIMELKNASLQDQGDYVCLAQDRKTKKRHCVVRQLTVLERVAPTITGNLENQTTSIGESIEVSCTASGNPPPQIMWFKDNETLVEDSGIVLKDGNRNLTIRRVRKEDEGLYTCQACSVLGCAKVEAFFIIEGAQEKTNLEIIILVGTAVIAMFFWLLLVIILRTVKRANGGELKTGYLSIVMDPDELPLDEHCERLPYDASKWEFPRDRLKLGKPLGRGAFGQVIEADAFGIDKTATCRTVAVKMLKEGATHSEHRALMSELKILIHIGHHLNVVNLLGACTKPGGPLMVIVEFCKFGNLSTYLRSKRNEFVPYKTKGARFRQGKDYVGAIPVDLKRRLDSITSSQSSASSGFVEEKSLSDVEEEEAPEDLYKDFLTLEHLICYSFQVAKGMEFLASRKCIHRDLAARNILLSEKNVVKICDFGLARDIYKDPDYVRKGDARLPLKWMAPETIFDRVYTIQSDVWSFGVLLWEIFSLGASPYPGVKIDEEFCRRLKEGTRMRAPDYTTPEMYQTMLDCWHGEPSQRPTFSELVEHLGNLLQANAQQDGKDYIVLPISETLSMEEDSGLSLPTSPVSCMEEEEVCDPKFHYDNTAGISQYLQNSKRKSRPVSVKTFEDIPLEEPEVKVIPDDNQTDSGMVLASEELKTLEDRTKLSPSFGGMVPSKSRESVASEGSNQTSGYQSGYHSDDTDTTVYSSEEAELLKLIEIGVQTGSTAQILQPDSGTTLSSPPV
Summary of the method: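 Radiometric ATP-competition assay at 30 °C for 60 min. Kinase was 20 ng/50 µL with Poly(Glu,Tyr)4:1 substrate at 125 ng/50 µL. Buffer was 70 mM HEPES-NaOH pH 7.5 with 3 mM MgCl2, 3 mM MnCl2, 3 µM orthovanadate, 1.2 mM DTT, 50 µg/mL PEG20000 and 15 µM [γ-33P]-ATP. The stop was 2% phosphoric acid, and 33Pi incorporation was counted by scintillation. Ten concentrations from 3 nM to 100 µM gave IC50.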

[3] = system: MDA-MB-468; assay: Growth inhibition of human MDA-MB-468 cells at 10 uM after 48 hrs by sulforhodamine assay relative to control; format: functional; settings: MDA-MB-468, 48 h, read-out: GI
Summary of the method: (§1)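 Tested at a single 10 µM concentration in the NCI tumour cell panel screen. Growth inhibition was read by sulforhodamine B staining.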

[4] = system: HOP-62; assay: Growth inhibition of human HOP62 cells at 10 uM after 48 hrs by sulforhodamine assay relative to control; format: functional; settings: HOP-62, 48 h, read-out: GI; summary of the method: as §1
[5] = system: NCI-H460; assay: Growth inhibition of human NCI-H460 cells at 10 uM after 48 hrs by sulforhodamine assay relative to control; format: functional; settings: NCI-H460, 48 h, read-out: GI; summary of the method: as §1
[6] = system: HOP-92; assay: Growth inhibition of human HOP92 cells at 10 uM after 48 hrs by sulforhodamine assay relative to control; format: functional; settings: HOP-92, 48 h, read-out: GI; summary of the method: as §1
[7] = system: MDA-MB-231; assay: Growth inhibition of human MDA-MB-231 cells at 10 uM after 48 hrs by sulforhodamine assay relative to control; format: functional; settings: MDA-MB-231, 48 h, read-out: GI; summary of the method: as §1
[8] = system: BT-549; assay: Growth inhibition of human BT549 cells at 10 uM after 48 hrs by sulforhodamine assay relative to control; format: functional; settings: BT-549, 48 h, read-out: GI; summary of the method: as §1
[9] = system: Hs-578T; assay: Growth inhibition of human Hs578T cells at 10 uM after 48 hrs by sulforhodamine assay relative to control; format: functional; settings: read-out: GI; summary of the method: as §1
[10] = molecular target: Dual specificity mitogen-activated protein kinase kinase 1 (Homo sapiens, UniProt Q02750); assay: Inhibition of MEK1 (unknown origin)
Summary of the method: (§2)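 ATP-competition kinase assay run at several inhibitor concentrations. Reduced phosphorylation of the kinase substrate was measured by scintillation counting, and IC50 values were derived.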

[11] = molecular target: Tyrosine-protein kinase JAK2 (Homo sapiens, UniProt O60674); assay: Inhibition of JAK2 (unknown origin); summary of the method: as §2
[12] = molecular target: Interleukin-1 receptor-associated kinase 1 (Homo sapiens, UniProt P51617); assay: Inhibition of IRAK (unknown origin); summary of the method: as §2
[13] = molecular target: Protein kinase C alpha type (Homo sapiens, UniProt P17252); assay: Inhibition of PKC alpha (unknown origin); summary of the method: as §2
[14] = Solubility of the compound in pH 7.5 HEPES-NaOH buffer at > 100 uM; format: physicochemical
[15] = molecular target: Serine/threonine-protein kinase MARK1 (Homo sapiens, UniProt Q9P0L2); assay: Inhibition of MARK1 (unknown origin); summary of the method: as §2
[16] = molecular target: Myotonin-protein kinase (Homo sapiens, UniProt Q09013); assay: Inhibition of DMPK (unknown origin); summary of the method: as §2
[17] = molecular target: Mitogen-activated protein kinase kinase kinase 21 (Homo sapiens, UniProt Q5TCX8); assay: Inhibition of MLK4 (unknown origin); summary of the method: as §2
[18] = molecular target: Tyrosine-protein kinase ABL1 (Homo sapiens, UniProt P00519); assay: Inhibition of c-Abl (unknown origin); summary of the method: as §2
Chain of Tyrosine-protein kinase ABL1 (P00519 whole entry): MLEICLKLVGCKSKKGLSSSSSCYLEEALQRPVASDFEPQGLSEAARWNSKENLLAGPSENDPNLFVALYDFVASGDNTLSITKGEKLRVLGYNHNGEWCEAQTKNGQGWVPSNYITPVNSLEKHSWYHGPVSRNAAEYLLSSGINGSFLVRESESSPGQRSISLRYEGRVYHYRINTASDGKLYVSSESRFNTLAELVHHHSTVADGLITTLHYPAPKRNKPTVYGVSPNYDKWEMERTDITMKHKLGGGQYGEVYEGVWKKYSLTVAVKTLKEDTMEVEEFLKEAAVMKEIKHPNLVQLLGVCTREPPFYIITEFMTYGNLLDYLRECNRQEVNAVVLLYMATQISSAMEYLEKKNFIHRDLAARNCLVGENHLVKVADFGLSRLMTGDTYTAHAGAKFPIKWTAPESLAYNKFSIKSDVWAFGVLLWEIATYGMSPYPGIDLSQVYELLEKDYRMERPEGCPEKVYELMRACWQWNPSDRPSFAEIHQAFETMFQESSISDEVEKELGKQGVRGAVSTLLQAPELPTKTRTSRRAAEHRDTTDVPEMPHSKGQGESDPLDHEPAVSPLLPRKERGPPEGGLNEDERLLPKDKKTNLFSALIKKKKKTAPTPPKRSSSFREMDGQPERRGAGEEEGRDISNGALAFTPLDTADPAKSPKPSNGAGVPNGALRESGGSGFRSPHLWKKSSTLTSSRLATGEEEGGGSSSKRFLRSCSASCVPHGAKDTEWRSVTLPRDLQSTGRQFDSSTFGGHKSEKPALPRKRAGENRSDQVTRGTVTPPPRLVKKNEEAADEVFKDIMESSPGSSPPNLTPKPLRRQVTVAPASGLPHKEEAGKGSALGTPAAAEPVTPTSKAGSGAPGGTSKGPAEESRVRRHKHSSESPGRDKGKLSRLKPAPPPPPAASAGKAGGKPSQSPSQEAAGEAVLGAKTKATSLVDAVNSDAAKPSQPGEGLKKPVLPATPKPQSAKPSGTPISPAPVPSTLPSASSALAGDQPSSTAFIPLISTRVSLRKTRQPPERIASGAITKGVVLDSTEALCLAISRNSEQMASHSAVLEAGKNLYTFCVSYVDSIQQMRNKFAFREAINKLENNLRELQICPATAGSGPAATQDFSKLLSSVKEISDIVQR

[19] = molecular target: Death-associated protein kinase 1 (Homo sapiens, UniProt P53355); assay: Inhibition of DAPK1 (unknown origin); summary of the method: as §2
Chain of Death-associated protein kinase 1 (P53355 whole entry): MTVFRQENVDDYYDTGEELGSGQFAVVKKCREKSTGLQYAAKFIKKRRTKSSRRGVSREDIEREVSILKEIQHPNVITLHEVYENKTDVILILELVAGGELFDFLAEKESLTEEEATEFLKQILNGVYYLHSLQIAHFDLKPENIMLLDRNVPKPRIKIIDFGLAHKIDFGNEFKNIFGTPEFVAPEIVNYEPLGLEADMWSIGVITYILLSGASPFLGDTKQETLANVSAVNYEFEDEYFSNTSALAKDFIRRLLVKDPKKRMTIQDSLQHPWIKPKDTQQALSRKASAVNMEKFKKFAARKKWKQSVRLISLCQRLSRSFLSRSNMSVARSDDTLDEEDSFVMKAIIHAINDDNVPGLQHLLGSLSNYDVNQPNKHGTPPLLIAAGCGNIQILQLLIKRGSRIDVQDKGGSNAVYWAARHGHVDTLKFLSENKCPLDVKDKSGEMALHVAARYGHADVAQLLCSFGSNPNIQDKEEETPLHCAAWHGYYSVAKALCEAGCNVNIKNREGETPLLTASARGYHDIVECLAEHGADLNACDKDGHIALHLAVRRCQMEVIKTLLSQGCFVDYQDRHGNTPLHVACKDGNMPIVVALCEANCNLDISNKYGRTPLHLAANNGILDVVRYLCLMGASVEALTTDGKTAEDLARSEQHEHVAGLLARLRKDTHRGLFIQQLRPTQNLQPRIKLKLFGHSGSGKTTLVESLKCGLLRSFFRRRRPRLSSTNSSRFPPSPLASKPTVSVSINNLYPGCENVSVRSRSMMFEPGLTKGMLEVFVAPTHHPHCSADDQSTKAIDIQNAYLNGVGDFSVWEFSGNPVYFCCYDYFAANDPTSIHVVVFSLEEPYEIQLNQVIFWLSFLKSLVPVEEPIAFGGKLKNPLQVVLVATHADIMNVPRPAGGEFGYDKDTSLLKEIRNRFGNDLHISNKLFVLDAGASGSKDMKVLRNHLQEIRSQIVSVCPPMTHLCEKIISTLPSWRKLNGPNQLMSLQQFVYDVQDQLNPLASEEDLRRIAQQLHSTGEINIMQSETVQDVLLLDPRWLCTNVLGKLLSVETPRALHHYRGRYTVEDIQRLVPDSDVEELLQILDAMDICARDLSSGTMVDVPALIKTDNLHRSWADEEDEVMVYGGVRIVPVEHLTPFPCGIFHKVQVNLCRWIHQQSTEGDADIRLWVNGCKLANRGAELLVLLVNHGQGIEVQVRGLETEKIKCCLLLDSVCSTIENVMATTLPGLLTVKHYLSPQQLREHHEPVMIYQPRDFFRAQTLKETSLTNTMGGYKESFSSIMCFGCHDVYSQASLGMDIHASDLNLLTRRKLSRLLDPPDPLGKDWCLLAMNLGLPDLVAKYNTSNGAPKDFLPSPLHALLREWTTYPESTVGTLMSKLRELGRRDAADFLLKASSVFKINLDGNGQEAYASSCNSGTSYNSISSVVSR

[20] = molecular target: Wee1-like protein kinase (Homo sapiens, UniProt P30291); assay: Inhibition of Wee1 (unknown origin); summary of the method: as §2
[21] = molecular target: Activin receptor type-1-like (Homo sapiens, UniProt P37023); assay: Inhibition of ALK1 (unknown origin); summary of the method: as §2
[22] = molecular target: Mitogen-activated protein kinase kinase kinase 2 (Homo sapiens, UniProt Q9Y2U5); assay: Inhibition of MEKK2 (unknown origin); summary of the method: as §2
[23] = molecular target: Casein kinase I isoform alpha (Homo sapiens, UniProt P48729); assay: Inhibition of CK1 alpha (unknown origin); summary of the method: as §2

Chain of Epidermal growth factor receptor (P00533 whole entry): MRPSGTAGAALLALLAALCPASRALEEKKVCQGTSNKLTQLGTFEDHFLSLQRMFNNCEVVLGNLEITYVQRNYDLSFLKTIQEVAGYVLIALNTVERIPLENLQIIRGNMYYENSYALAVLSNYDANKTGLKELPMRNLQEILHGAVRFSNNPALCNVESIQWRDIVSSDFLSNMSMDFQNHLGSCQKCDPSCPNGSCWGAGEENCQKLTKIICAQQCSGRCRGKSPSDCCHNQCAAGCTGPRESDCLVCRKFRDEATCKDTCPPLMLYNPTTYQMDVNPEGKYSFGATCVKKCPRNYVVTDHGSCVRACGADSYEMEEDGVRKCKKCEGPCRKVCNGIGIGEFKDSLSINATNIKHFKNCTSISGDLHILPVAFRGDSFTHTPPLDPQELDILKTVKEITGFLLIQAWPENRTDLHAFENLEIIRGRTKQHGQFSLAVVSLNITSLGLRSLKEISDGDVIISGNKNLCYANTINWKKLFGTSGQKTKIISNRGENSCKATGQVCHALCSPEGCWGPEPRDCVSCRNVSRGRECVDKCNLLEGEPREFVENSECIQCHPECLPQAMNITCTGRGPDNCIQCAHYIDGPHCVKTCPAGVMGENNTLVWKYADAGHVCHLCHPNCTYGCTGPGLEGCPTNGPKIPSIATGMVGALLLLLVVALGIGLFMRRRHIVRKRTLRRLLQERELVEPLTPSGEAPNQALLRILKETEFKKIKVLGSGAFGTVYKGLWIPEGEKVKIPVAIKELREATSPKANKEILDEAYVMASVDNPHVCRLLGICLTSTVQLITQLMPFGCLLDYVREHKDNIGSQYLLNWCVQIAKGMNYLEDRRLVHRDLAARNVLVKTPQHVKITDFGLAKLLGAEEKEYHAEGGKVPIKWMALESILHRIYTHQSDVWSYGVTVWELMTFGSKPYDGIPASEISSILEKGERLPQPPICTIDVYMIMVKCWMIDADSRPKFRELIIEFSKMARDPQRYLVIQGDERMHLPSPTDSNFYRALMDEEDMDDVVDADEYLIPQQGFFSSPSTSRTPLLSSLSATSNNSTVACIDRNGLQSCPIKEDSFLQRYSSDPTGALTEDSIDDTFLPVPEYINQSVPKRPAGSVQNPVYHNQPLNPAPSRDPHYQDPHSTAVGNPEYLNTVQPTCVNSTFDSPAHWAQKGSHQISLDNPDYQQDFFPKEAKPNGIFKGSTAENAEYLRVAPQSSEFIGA

Compound: C[C@@H](Nc1nc(N)nc2[nH]c3ccc(O)cc3c12)c1ccccc1
- Ki [1]: 0.91 µM
- Ki ([2]; read-out: Ki): 1.93 µM

Compound: COc1ccccc1CNc1nc(N)nc2[nH]c3ccc(O)cc3c12
- inhibition of growth at 10 µM [3]: 55%
- inhibition of growth at 10 µM [4]: 63%
- Ki [1]: 1.87 µM
- inhibition of growth at 10 µM [5]: 82%
- inhibition of growth at 10 µM [6]: 66%
- inhibition of growth at 10 µM [7]: 73%
- inhibition of growth at 10 µM [8]: 37%
- inhibition of growth at 10 µM [9]: 41%
- Ki ([2]; read-out: Ki): 0.85 µM

Compound: Nc1nc(NCc2ccccc2)c2c(n1)[nH]c1ccc(O)cc12
- Ki [1]: 0.7 µM
- Ki ([2]; read-out: Ki): 2.76 µM

Compound: Nc1nc(NCc2ccc(Cl)cc2)c2c(n1)[nH]c1ccc(O)cc12
- inhibition of growth at 10 µM [3]: 71%
- inhibition of growth at 10 µM [4]: 31%
- Ki [1]: 0.08 µM
- inhibition of growth at 10 µM [5]: 25%
- inhibition of growth at 10 µM [6]: 57%
- inhibition of growth at 10 µM [7]: 65%
- inhibition of growth at 10 µM [8]: 24%
- inhibition of growth at 10 µM [9]: 33%
- Ki ([2]; read-out: Ki): 3.24 µM

Compound: Cc1ccc(CNc2nc(N)nc3[nH]c4cc(C)c(O)cc4c23)cc1
- IC50 [10]: > 100 µM
- IC50 [11]: > 100 µM
- IC50 [12]: > 100 µM
- IC50 [13]: > 100 µM
- solubility [14]: Soluble
- Ki [1]: 5.67 µM
- IC50 [15]: > 100 µM
- IC50 [16]: > 100 µM
- IC50 [17]: > 100 µM
- IC50 [18]: > 100 µM
- IC50 [19]: > 100 µM
- IC50 [20]: > 100 µM
- Ki [2]: Not Active
- IC50 [21]: > 100 µM
- IC50 [22]: > 100 µM
- IC50 [23]: > 100 µM

Compound: COc1cccc(CNc2nc(N)nc3[nH]c4ccc(O)cc4c23)c1
- Ki [1]: 1.26 µM
- Ki ([2]; read-out: Ki): 3.99 µM

Compound: COc1ccc(CNc2nc(N)nc3[nH]c4ccc(O)cc4c23)cc1
- Ki [1]: 0.12 µM

Compound: COc1ccc(CNc2nc(N)nc3[nH]c4cc(C)c(O)cc4c23)cc1
- Ki [1]: 5.95 µM

Compound: C[C@H](Nc1nc(N)nc2[nH]c3ccc(O)cc3c12)c1ccccc1
- Ki [1]: 0.52 µM
- Ki ([2]; read-out: Ki): 4.15 µM

Compound: Cc1cc2[nH]c3nc(N)nc(NCc4ccccc4)c3c2cc1O
- Ki [1]: 0.64 µM
- Ki ([2]; read-out: Ki): 4.83 µM

Compound: Nc1nc(NCc2cccc(Cl)c2)c2c(n1)[nH]c1ccc(O)cc12
- Ki [1]: 0.29 µM

Compound: Nc1nc(NCCc2ccccc2)c2c(n1)[nH]c1ccc(O)cc12
- Ki [1]: 0.64 µM
- Ki ([2]; read-out: Ki): 4.47 µM

Compound: Nc1nc(NCc2ccccc2)c2c(n1)[nH]c1cc(Br)c(O)cc12
- Ki [1]: 0.37 µM
- Ki [2]: Not Active

Compound: COc1ccccc1CNc1nc(N)nc2[nH]c3cc(C)c(O)cc3c12
- Ki [1]: 4.03 µM
- Ki ([2]; read-out: Ki): 7.24 µM

Compound: Cc1cc2[nH]c3nc(N)nc(NCc4cccc(Cl)c4)c3c2cc1O
- Ki [1]: 0.9 µM

Compound: Cc1cc2[nH]c3nc(N)nc(NCc4ccc(Cl)cc4)c3c2cc1O
- Ki [1]: 0.11 µM
- Ki [2]: Not Active

Compound: COc1ccc(CNc2nc(N)nc3[nH]c4ccc(O)cc4c23)cc1OC
- Ki [1]: 3.68 µM
- Ki ([2]; read-out: Ki): 11.1 µM

Compound: COc1cc2[nH]c3nc(N)nc(NCc4ccccc4)c3c2cc1O
- Ki [1]: 0.61 µM
- Ki ([2]; read-out: Ki): 13.4 µM

Compound: Cc1ccc(CNc2nc(N)nc3[nH]c4ccc(O)cc4c23)cc1
- Ki [1]: 0.09 µM
- Ki ([2]; read-out: Ki): 3.26 µM

Compound: Nc1nc(NCc2ccccc2)c2c(n1)[nH]c1cc(Cl)c(O)cc12
- inhibition of growth at 10 µM [3]: 28%
- inhibition of growth at 10 µM [4]: 20%
- Ki [1]: 0.27 µM
- inhibition of growth at 10 µM [5]: 5%
- inhibition of growth at 10 µM [6]: 19%
- inhibition of growth at 10 µM [7]: 34%
- inhibition of growth at 10 µM [8]: 21%
- inhibition of growth at 10 µM [9]: 16%
- Ki [2]: Not Active
